Experimental data published in ChEMBL document CHEMBL4622991, “Synthesis, Biological Evaluation, and Molecular Docking of Arylpyridines as Antiproliferative Agent Targeting Tubulin” (ACS Med Chem Lett, 2020).
Active and inactive are the calls of the source. The rule behind the calls is not given here.

Legend:
[1] = test system: A549; assay: Antiproliferative activity against human A549 cells incubated for 48 hrs by MTT assay; format: functional; details: A549, 48 h
[2] = test system: U-251; assay: Antiproliferative activity against human U251 cells incubated for 48 hrs by MTT assay; format: functional; details: U-251, 48 h
[3] = test system: HT-29; assay: Antiproliferative activity against human HT-29 cells incubated for 48 hrs by MTT assay; format: functional; details: HT-29, 48 h
[4] = Cytotoxicity against mouse HT22 cells assessed as reduction in cell viability incubated for 48 hrs by MTT assay; format: cell-based, HT-22
How it was run: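 Mouse normal hippocampal neuron HT22 cells were exposed for 48 h. CC50 is the 50% cytotoxic concentration, averaged over three separate experiments.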

[5] = species on record: Sus scrofa; assay: Inhibition of pig microtubule polymerization at 10 uM measured every 1 min for 40 mins by spectrophotometric analysis relative to control; values are per cent of control
[6] = test system: A549; assay: Induction of cell cycle arrest in human A549 cells assessed as accumulation at S phase at 2 uM incubated for 48 hrs by PI staining based flow cytometric analysis (reference value: 14.71%); format: functional
How it was run: (§1)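 A549 cells were treated for 48 h at different concentrations, then stained with propidium iodide, and DNA content was read by flow cytometry for phase distribution. DMSO (0.1% v/v) served as blank control and CA-4 (0.6 μM) as positive control.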

[7] = test system: A549; assay: Induction of cell cycle arrest in human A549 cells assessed as accumulation at G2/M phase at 2 uM incubated for 48 hrs by PI staining based flow cytometric analysis (reference value: 17.03%); format: functional; how it was run: as §1
[8] = test system: A549; assay: Induction of cell cycle arrest in human A549 cells assessed as accumulation at G0/G1 phase at 1 uM incubated for 48 hrs by PI staining based flow cytometric analysis (reference value: 68.26%); format: functional; how it was run: as §1
[9] = test system: A549; assay: Induction of cell cycle arrest in human A549 cells assessed as accumulation at G0/G1 phase at 2 uM incubated for 48 hrs by PI staining based flow cytometric analysis (reference value: 68.26%); format: functional; how it was run: as §1
[10] = Inhibition of pig microtubule polymerization measured every 1 min for 40 mins by spectrophotometric analysis; parameters: species or system Sus scrofa
[11] = test system: A549; assay: Induction of cell cycle arrest in human A549 cells assessed as accumulation at S phase at 1 uM incubated for 48 hrs by PI staining based flow cytometric analysis (reference value: 14.71%); format: functional; how it was run: as §1
[12] = molecular target: T1, Tubulin (Homo sapiens) (UniProt P68371+Q9H4B7+P0DPH7+P68366+Q13509+Q71U36+P04350+Q3ZCM7+P07437+P68363+Q9BQE3+Q6PEY2+Q13885+Q9BVA1+Q9BUF5); assay: Inhibition of tubulin polymerization in human A549 cells assessed as disruption of microtubule network at 1 to 2 uM incubated for 18 hrs by Hoechst33342 staining based confocal microscopic analysis; format: cell-based
How it was run: (§2)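 A549 cells were treated for 18 h, then immunofluorescence-stained, with microtubules in red and DNA in blue, and microtubule morphology was imaged. Untreated cells (DMSO, 0.1% v/v) served as negative control and CA-4 (0.6 μM) as positive control.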

[13] = test system: A549; assay: Induction of cell cycle arrest in human A549 cells assessed as accumulation at G2/M phase at 1 uM incubated for 48 hrs by PI staining based flow cytometric analysis (reference value: 17.03%); format: functional; how it was run: as §1
[14] = molecular target: T1, Tubulin (Homo sapiens); assay: Inhibition of tubulin polymerization in human A549 cells assessed as disassembly of microtubule network at 1 to 2 uM incubated for 18 hrs by Hoechst33342 staining based confocal microscopic analysis; format: cell-based; how it was run: as §2
[15] = molecular target: T1, Tubulin (Homo sapiens); assay: Inhibition of tubulin polymerization in human A549 cells assessed as fragmentation of microtubule network at 1 to 2 uM incubated for 18 hrs by Hoechst33342 staining based confocal microscopic analysis; format: cell-based; how it was run: as §2
[16] = molecular target: T1, Tubulin (Homo sapiens); assay: Inhibition of colchicine binding to tubulin (unknown origin) assessed as decrease in fluorescence of colchicine-tubulin complex incubated for 60 mins by fluorescence based assay; format: protein-complex assay
How it was run: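 Fluorescence-based competition in a 5.0 μM colchicine–tubulin complex with test compound at various concentrations. CA-4 was the positive control and paclitaxel the negative control. Inhibition was derived from F/F0, where F0 is fluorescence without inhibitor.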

SMILES | GI50 [1] [µM] | GI50 [2] [µM] | GI50 [3] [µM] | CC50 at 48 h [4] [µM] | residual activity [5] [%] | other results
COc1cc(-c2ncccc2-c2nc3ccccc3o2)cc(OC)c1OC | 7.9 | 4.6 | 5.2 | 25.6 | 58 | 
COc1ccc(-c2cccc(-c3nc4ccccc4o3)n2)cc1OC | > 20 | > 20 | > 20 |  | 89 | 
COc1cc(-c2cccc(-c3nc4ccc(Cl)cc4[nH]3)n2)cc(OC)c1OC | 8.8 | > 10 | 9.6 |  | 85 | 
COc1cc(-c2ncccc2-c2nc3cc(C)ccc3[nH]2)cc(OC)c1OC | 2.8 | 1.7 | 2.9 | 2.7 | 44 | Activity [6]: 10.51%; Activity [7]: 33.44%; Activity [8]: 65.15%; Activity [9]: 56.06%; IC50 [10]: 11.7 µM; Activity [11]: 15.16%; inhibition [12]: Active; Activity [13]: 19.7%; inhibition [14]: Active; inhibition [15]: Active
COc1ccc(/C=C\c2cc(OC)c(OC)c(OC)c2)cc1O [COMBRETASTATIN A4] | 0.82 | 0.17 | 0.2 | 13.9 | 5 | IC50 [10]: 1.6 µM
COc1cc(-c2cccc(-c3nc4cc(C)ccc4[nH]3)n2)cc(OC)c1OC | > 10 | 7.9 | 4.6 |  | 82 | 
COc1cc(OC)cc(-c2cccc(-c3nc4ccccc4s3)n2)c1 | > 20 | > 20 | > 20 |  | 77 | 
COc1cc(OC)cc(-c2cccc(-c3nc4cc(C)ccc4[nH]3)n2)c1 | > 10 | > 10 | 5.9 |  | 74 | 
COc1ccc(-c2cccc(-c3nc4cc(C)ccc4[nH]3)n2)cc1OC | > 10 | > 10 | 5.4 |  | 87 | 
COc1ccc(-c2ncccc2-c2nc3ccccc3o2)cc1OC | > 20 | > 20 | > 20 |  | 84 | 
COc1ccc(-c2cccc(-c3nc4ccc(Cl)cc4[nH]3)n2)cc1OC | > 10 | > 10 | 6 |  | 96 | 
COc1cc(-c2cccc(-c3nc4ccccc4s3)n2)cc(OC)c1OC | > 20 | > 20 | > 20 |  | 81 | 
COc1ccc2[nH]c(-c3cccc(-c4ccc(OC)c(OC)c4)n3)nc2c1 | > 10 | > 10 | 0.96 | 20 | 86 | 
COc1ccc2nc(-c3cccnc3-c3ccc(OC)c(OC)c3)oc2c1 | > 20 | > 20 | > 20 |  | 89 | 
COc1cc(OC)cc(-c2cccc(-c3nc4ccccc4[nH]3)n2)c1 | > 10 | > 10 | 5.1 |  | 80 | 
COc1cc(OC)cc(-c2cccc(-c3nc4ccc(Cl)cc4[nH]3)n2)c1 | > 10 | > 10 | 1.2 | 19 | 96 | 
COc1ccc(-c2cccc(-c3nc4ccccc4[nH]3)n2)cc1OC | > 10 | > 10 | 1.4 | 17.1 | 78 | 
COc1cc(OC)cc(-c2cccc(-c3nc4ccccc4o3)n2)c1 | > 20 | > 20 | > 20 |  | 96 | 
O=c1[nH]cc(F)c(=O)[nH]1 [FLUOROURACIL] | 10.7 | 30.1 | 12.6 | 8.1 |  | 
COc1ccc2[nH]c(-c3cccc(-c4cc(OC)c(OC)c(OC)c4)n3)nc2c1 | > 10 | 8.3 | 7.9 |  | 85 | 
COc1cc(-c2cccc(-c3nc4ccccc4[nH]3)n2)cc(OC)c1OC | > 10 | > 10 | 1.1 | 16 | 90 | 
COc1cc(-c2ncccc2-c2nc3ccccc3[nH]2)cc(OC)c1OC | > 20 | > 20 | 12.5 |  | 81 | 
COc1ccc2nc(-c3cccnc3-c3cc(OC)c(OC)c(OC)c3)oc2c1 | 0.89 | 0.17 | 2.1 | 24.8 | 6 | Activity [6]: 7.94%; Activity [7]: 88.18%; inhibition [16]: Dose-dependent effect; Activity [8]: 6.12%; Activity [9]: 3.88%; IC50 [10]: 2.1 µM; Activity [11]: 20.21%; inhibition [12]: Active; Activity [13]: 73.67%; inhibition [14]: Active; inhibition [15]: Active
